From PubChem
S100A4 inh HTS = S100A4-myosin IIA interaction inhibition; P26447; inhibition, % at 10.7 µM; S100A4/TAMRA-MyoIIA peptide fluorescence polarization; actives 0.14% (n = 360,000);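 active means mean inhibition of at least 70% across replicates, with every replicate also reaching that level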
Target sequence (P26447 whole entry, looked up): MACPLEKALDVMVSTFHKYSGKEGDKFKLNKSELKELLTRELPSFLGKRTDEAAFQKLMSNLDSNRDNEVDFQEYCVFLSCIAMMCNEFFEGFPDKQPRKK
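incubation = readout 5 min after mixing, signal stable up to 60 min | system = S100A4 monomer protein | buffer or medium = HEPES pH 7.2 with CaCl2, KCl, NaCl, DTT, Triton | benchmarks = neutral control DMSO, positive control TFP | also added = fluorescent myosin IIA peptide, 5 nM | compound dosing = one concentration per compound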
SIRT5 block = inhibitors of human sirtuin-5 desuccinylase; inhibition, % at 15 µM; Purified SirT5, succinyl-peptide AMC, trypsin-coupled fluorescence; Q9NXA8; actives 1.1% (n = 330,000); in the data active means inhibition above about 15%
Target sequence (Q9NXA8 whole entry, looked up): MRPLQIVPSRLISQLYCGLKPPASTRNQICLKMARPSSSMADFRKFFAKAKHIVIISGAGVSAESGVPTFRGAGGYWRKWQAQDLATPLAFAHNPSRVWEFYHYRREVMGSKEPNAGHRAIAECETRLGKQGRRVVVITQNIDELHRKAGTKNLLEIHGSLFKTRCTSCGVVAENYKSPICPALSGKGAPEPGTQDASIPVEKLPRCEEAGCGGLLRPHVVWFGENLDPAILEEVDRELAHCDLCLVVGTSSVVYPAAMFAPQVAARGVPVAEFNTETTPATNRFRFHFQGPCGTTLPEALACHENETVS
F508del corr = CFTR F508del correction in bronchial cells; CFBE cells, YFP halide quenching; stimulated with forskolin plus potentiator P3; % fluorescence drop versus neutral controls; activity (quench increase), % at 7.58 µM; actives 0.36% (n = 350,000);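 active means mean added fluorescence quench of at least 8% versus neutral control, with both replicates also reaching 8%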;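 further: cells transiently co-express mutant CFTR-F508del with the halide-sensitive YFP; corrector assay measuring rescue of mutant channel to the surface after 24 h compound exposure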
ERAP1 HTS inh = blocks human ERAP1 aminopeptidase activity; inhibition, % at 10.7 µM; AID 652197; actives 0.15% (n = 340,000); Q9NZ08; recombinant ERAP1, Leu-AMC fluorescence, 60 min;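 active means mean replicate inhibition of at least 30%, or all replicates individually reaching that 30% level; inactive means mean below 30% and not every replicate reaching it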
Ecoli rRNA inh = inhibits bacterial ribosomal RNA function over humanized ribosomes. E. coli WT GFP vs humanized-ribosome RFP mutants, fluorescence, 24 h; active compounds read low; DMSO median 0, no signal -100. GFP signal change (wild-type ribosome), % (no concentration beside the values). actives 1.6% (n = 350,000);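 active means significant combined selectivity score with lowered wild-type GFP, culture density cut under 30%, mutant RFP and density less affected; inactive means any of these conditions unmet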
A number is an active result; n = inactive; u = inconclusive; x = no result shown; ! = repeats disagree. Rows were chosen to be rich in hits. Some 3.1% of all compounds tested hit in one or more screens of this group.

SMILES	S100A4 inh HTS	SIRT5 block	F508del corr	ERAP1 HTS inh	Ecoli rRNA inh
O=C(CCS(=O)(=O)Cc1ccccc1)Nc1nncs1	n	18.8	n	n	n
Cc1c(CCC(=O)NCCC(=O)O)c(=O)oc2cc3occ(-c4ccccc4)c3cc12	n	n	n	n	n
O=C(c1cccc(F)c1)N1CCCCN2[C@@H](CO)[C@@H](c3ccc(/C=C/c4ccccc4)cc3)[C@@H]2C1	n	n	n	n	n
COC(=O)c1sc(-c2ccc(Cl)cc2)cc1NC(=O)CSCC(=O)O	n	n	n	n	-42
O=C1C=CC(=O)N1Cc1ccccn1	n	21	n	n	n
COc1cccc(S(=O)(=O)Nc2ccc3c(c2)C(=O)N(C)[C@@H]2CC[C@H](CC(=O)O)O[C@@H]2CO3)c1	x	x	n	x	n
COC(=O)c1cc(NC(=O)c2cc3ccccc3o2)cc(C(=O)OC)c1	n	n	n	n	-22.7
O=C(O)c1cc(-c2ccc3c(c2)OCCO3)n[nH]1	n	n	n	n	n
CCOc1ccc(C(=O)Nc2cc(NC(=O)c3ccc(OCC)c(Cl)c3)cc(C(=O)O)c2)cc1Cl	n	15	n	n	n
C[C@@H]1CN([C@@H](C)CO)C(=O)c2cc(-c3cccc(F)c3)cnc2O[C@@H]1CN(C)C(=O)c1cnccn1	n	n	x	n	n
COc1ccccc1NC(=O)Nc1nc2ccc(S(N)(=O)=O)cc2s1	n	n	n	n	-15.9
O=C(Nc1ccc(S(=O)(=O)N2CCCC2)cc1)c1ccc(OCC2CCCO2)cc1 (stereo not given)	n	n	n	n	-19.8
Cc1ccc(S(=O)(=O)NCc2ccccc2)cc1C(=O)N1CCCCC1	n	n	n	n	n
CC1CCC(NC(=O)CCNS(=O)(=O)c2ccccc2)CC1 (stereo not given)	n	n	n	n	n
CC(C)(CO)CNC(=O)CCc1nnc(Cc2ccc(-c3ccccc3)cc2)o1	n	25.6	n	n	n
C[C@@H]1CN([C@H](C)CO)C(=O)c2cccc(NS(C)(=O)=O)c2O[C@@H]1CN(C)CC1CCCCC1	n	18.1	n	n	n
COc1cccc2cc(C(C)N(CCCN3CCOCC3)C(=S)Nc3c(C)cccc3C)oc12 (stereo not given)	n	n	n	x	n
COCC(C)n1c(SCC(=O)N2CC(=O)Nc3ccccc32)nc2ccccc2c1=O (stereo not given)	n	n	15	n	n
CC1(Cc2ccc(F)cc2)C(=O)Nc2c(Cl)ccc(Cl)c21 (stereo not given)	n	n	8.8	n	n
CSC1=NCCN1S(=O)(=O)c1ccc2ccccc2c1	n	n	n	n	n
NC[C@@H]1O[C@H](C23CC4CC(CC(C4)C2)C3)Cc2c1ccc(O)c2O	n	n	n	31.3	n
C[C@@H]1CN([C@@H](C)CO)S(=O)(=O)c2ccc(C#Cc3ccc(F)cc3)cc2O[C@@H]1CN(C)C(=O)NC1CCCC1	n	n	n	n	n
C[C@@H]1CN([C@H](C)CO)C(=O)c2cccc(NC(=O)C3CC3)c2O[C@H]1CN(C)S(=O)(=O)c1ccccc1	n	n	n	n	n
Cc1ccc(C(=O)NNC(=O)Cn2nnc3ccccc32)cc1	n	n	n	n	-31
Cn1c(SCc2nc(-c3ccc(Cl)cc3)no2)nnc1-c1cccs1	n	33.2	x	n	n
SMILES	S100A4 inh HTS	SIRT5 block	F508del corr	ERAP1 HTS inh	Ecoli rRNA inh
CC=Cc1ccc2n(c1=O)C[C@H]1[C@H](CO)[C@@H](C(=O)N3CCCCC3)N(CC3CC3)[C@@H]21 (mixture of isomers)	n	n	n	n	n
C[C@H]1CN([C@@H](C)CO)C(=O)c2cc(NC(=O)Nc3ccc(F)cc3)ccc2O[C@@H]1CN(C)C(=O)Nc1ccc(F)cc1	n	n	n	n	n
Cc1ccc(Cl)cc1N1CCN(Cc2cc(=O)n3ccsc3n2)CC1	n	x	n	n	-28.6
CC(C)NC(=O)N1[C@H](CN(C)C(=O)c2ccccc2)[C@@H](c2ccccc2)[C@@H]1CO	n	18	n	n	n
CC(C)CC#Cc1ccc2c(c1)O[C@H](CN(C)C(=O)C1CCCCC1)[C@H](C)CN([C@@H](C)CO)S2(=O)=O	n	22	n	n	n
CCn1c(-c2cc(-c3ccccc3)sc2N)n[nH]c1=S	n	n	n	x	n
Cn1c(CSCc2ccc(Cl)cc2)n[nH]c1=S	n	n	n	n	-23
Cc1noc(C)c1NC(=O)Nc1cccc2c1O[C@H](CN(C)Cc1ccc(Oc3ccccc3)cc1)[C@@H](C)CN([C@H](C)CO)C2=O	n	n	n	n	n
NC(=O)NCC#Cc1ccc2c(c1)[C@]1(C(=O)N2)[C@H](C(=O)O)[C@H]2C(=O)O[C@H](c3ccccc3)[C@H](c3ccccc3)N2[C@@H]1c1ccc(OCCO)cc1	n	n	n	n	x
CCOC(=O)c1sc(-c2ccccc2)cc1NC(=O)Nc1ccccc1	n	n	x	n	n
COc1ncnc2c1ncn2CCCN1CCN(Cc2cccc3ccccc23)CC1	n	26	n	n	n
CCOc1ccccc1C=NNC(=O)C(=O)NN=Cc1ccccc1OCC	n	n	n	n	x
Cc1ccc2c(Cl)c(C(=O)N/N=C/c3cccn3C)sc2c1	n	n	x	n	-22
COC(=O)C1(C)CCCC2(C)C3CCC(C(C)C)C(CO)C3C(CO)CC12 (stereo not given)	n	n	8.0	n	n
CCC1=NN(C(=O)Cc2ccc(OC)cc2)C(O)(C(F)(F)F)C1 (stereo not given)	n	n	n	n	n
COc1ccc(C#Cc2ccc3c(c2)[C@]2(C(=O)N3)[C@H](c3ccc(O)cc3)N3[C@H](c4ccccc4)[C@H](c4ccccc4)OC(=O)[C@H]3[C@@H]2C(=O)N2CCc3cc(OC)c(OC)cc3C2)cc1	n	n	n	n	x
Cc1ccc2nc3c(cc(C(N)=S)c(=N)n3CCCOC(C)C)c(=O)n2c1	u	n	n	33	n
O=C(COC(=O)c1cccc(O)c1)Nc1ccc(OC(F)F)cc1	n	n	n	n	-25.1
COc1ccc(C#Cc2cnc3c(c2)C(=O)N([C@@H](C)CO)C[C@@H](C)[C@H](CN(C)C(=O)Nc2cccc(OC)c2)O3)cc1	x	x	n	x	n
CCCCCCCC(=O)OCC(COC(=O)CCCCCCC)OC(=O)CCCCCCC	n	x	n	n	n
Cc1ccc(S(=O)(=O)NCC(=O)N/N=C/c2ccccc2O)cc1	n	x	n	n	-30.6
OC[C@H]1O[C@H](OCCc2ccc(O)cc2)[C@H](O)[C@@H](O)[C@@H]1O	n	x	n	x	n
C/C(=N/NC(=O)CNC(=O)Cc1ccccc1)c1ccc(Cl)cc1	n	n	n	x	x
